One may read the Ki as a dissociation constant, usually derived from enzyme kinetics or from competition with a known ligand. What is called IC50 is the concentration that gives 50% inhibition. The low end stands for inhibition by little substance, the high end for a need for much substance. Broadly, the half-life is how long it takes for the measured level to halve.

The results in this text go back to ChEMBL document CHEMBL1156021, “Design, synthesis, and evaluation of novel 3-amino-4-hydrazine-cyclobut-3-ene-1,2-diones as potent and selective CXCR2 chemokine receptor antagonists” (Bioorg Med Chem Lett, 2009).

Data set [1] addresses T1, C-X-C chemokine receptor type 2 (Homo sapiens, UniProt P25025).
T1 sequence (P25025 whole entry): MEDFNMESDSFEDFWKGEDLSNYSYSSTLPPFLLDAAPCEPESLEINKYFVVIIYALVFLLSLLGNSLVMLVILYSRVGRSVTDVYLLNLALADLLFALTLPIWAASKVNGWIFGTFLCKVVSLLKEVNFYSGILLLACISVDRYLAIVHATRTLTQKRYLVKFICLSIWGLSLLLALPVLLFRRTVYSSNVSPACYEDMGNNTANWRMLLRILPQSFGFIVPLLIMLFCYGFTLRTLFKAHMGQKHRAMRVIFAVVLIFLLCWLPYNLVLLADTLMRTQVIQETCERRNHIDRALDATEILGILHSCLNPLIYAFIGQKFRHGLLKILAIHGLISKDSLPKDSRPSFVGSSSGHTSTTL
Put plainly: Displacement of [125I]IL-8 from human CXCR2 expressed in mouse BaF3 cells by liquid scintillation counting. Format: cell-based. In outline: (§1)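 SPA competition binding with receptor-overexpressing membranes (CXCR2 or CXCR1, CXCR1 at twice the membrane amount) mixed with 2 mg/mL wheatgerm-agglutinin-coated SPA beads. Buffer was 25 mM HEPES, 3 mM MgCl2, pH 7.4; the membrane and bead mix was held on ice 5 min. Tracer was [125I]IL-8 from a 0.040 nM stock. Compounds were half-log serially diluted in DMSO. Plates were incubated 2 h at room temperature, protected from light, then counted by liquid scintillation.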
In general terms: In a radioligand displacement assay an active substance lowers the binding of a labelled ligand.

Data set [2] addresses T2, C-X-C chemokine receptor type 1 (Homo sapiens, UniProt P25024).
T2 sequence (P25024 whole entry): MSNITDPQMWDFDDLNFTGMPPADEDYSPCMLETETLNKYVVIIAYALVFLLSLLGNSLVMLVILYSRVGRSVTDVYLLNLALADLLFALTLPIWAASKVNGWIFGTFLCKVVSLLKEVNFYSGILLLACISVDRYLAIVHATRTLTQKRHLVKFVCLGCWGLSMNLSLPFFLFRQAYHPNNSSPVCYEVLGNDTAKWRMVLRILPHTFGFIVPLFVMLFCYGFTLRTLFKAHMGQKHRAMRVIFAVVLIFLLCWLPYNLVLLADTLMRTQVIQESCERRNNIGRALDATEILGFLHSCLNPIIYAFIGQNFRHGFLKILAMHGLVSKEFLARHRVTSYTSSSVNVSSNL
Put plainly: Displacement of [125I]IL-8 from human CXCR1 expressed in mouse BaF3 cells by liquid scintillation counting. The class given is cell-based. Summed up: as §1

The species entered for the next data set is Homo sapiens. As to the kind of experiment: Selectivity ratio of Ki for human CXCR1 to Ki for human CXCR2. Summed up:
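Scintillation proximity binding assays on membranes over-expressing CXCR2 or CXCR1, with CXCR1 membranes at twice the CXCR2 membrane level. Membranes were premixed with 2 mg/mL wheatgerm-agglutinin SPA beads in 25 mM HEPES, 3 mM MgCl2, pH 7.4, 5 min on ice. Half-log serial DMSO dilutions were added with [125I]IL-8 (0.040 nM stock). Plates were kept 2 h at room temperature in the dark, then read by scintillation counting.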

Data set [3] can be described thus: Metabolic stability in human liver microsomes assessed as compound remaining at 1 uM after 120 mins. The class given is ADME, Microsome. Conditions: read-out: Stability.
Data set [4] is described as follows: Metabolic stability in human liver microsomes assessed as half life at 1 uM. Format: ADME, Microsome. In general terms: Microsomes from liver hold many membrane-bound enzymes, among them those of drug oxidation.
Data set [5] in a line: Metabolic stability in rat liver microsomes assessed as half life at 1 uM. Format: ADME, Microsome.

A value given as a limit tells only on which side of the number the result lay.

`CCN(Cc1ccc(F)cc1)Nc1c(Nc2cccc(C(=O)N(C)C)c2O)c(=O)c1=O`: the Ki was 7.2 µM in data set [1] and above 12 µM in data set [2].

Turning to `CCN(CC)Nc1c(Nc2cccc(C(=O)N(C)C)c2O)c(=O)c1=O`, the IC50 in data set [1] was determined as 1.86 µM. The Ki in data set [1] was 0.12 µM; in data set [2], 9.7 µM. Moreover, in the data set listed under Homo sapiens, the Ratio Ki was found to be 80. In data set [3], the remaining at 2 h, 1 µM was above 50%. Also, the half-life at 1 µM in data set [4] is above 2 h; in data set [5], 1.4 h.

As to `CCN(Nc1c(Nc2cccc(C(=O)N(C)C)c2O)c(=O)c1=O)c1ccc(OC)cc1`, the results for the Ki in data set [1] and in data set [2] were 0.18 µM and 6.5 µM, respectively. In the data set listed under Homo sapiens, the Ratio Ki was found to be 40.

`CCN(Nc1c(Nc2cccc(C(=O)N(C)C)c2O)c(=O)c1=O)C(=O)c1ccc(F)cc1`: the Ki is 0.26 µM in data set [1] and above 12 µM in data set [2]. In addition, the Ratio Ki in the data set listed under Homo sapiens was above 46.

In the case of `CCN(Nc1c(Nc2cccc(C(=O)N(C)C)c2O)c(=O)c1=O)c1ccc(F)cc1`, the Ki is 0.55 µM in data set [1] and above 12 µM in data set [2]. Also, the Ratio Ki in the data set filed under Homo sapiens was above 20.

`CCNNc1c(Nc2cccc(C(=O)N(C)C)c2O)c(=O)c1=O` showed a concentration for half-maximal inhibition (IC50) in data set [1] of 5.49 µM.

In the case of `CCN(Nc1c(Nc2cccc(C(=O)N(C)C)c2O)c(=O)c1=O)c1ccccc1`, the Ki in data set [1] was 0.11 µM; in data set [2], 4.1 µM. In the data set listed under Homo sapiens, the Ratio Ki worked out at 40. In addition, the remaining at 2 h, 1 µM in data set [3] is above 50%. Besides, the half-life at 1 µM in data set [4] was above 2 h.

In data set [1], `CCN(Nc1c(Nc2cccc(C(=O)N(C)C)c2O)c(=O)c1=O)C(C)=O` came in with an IC50 of 3.29 µM and a Ki of 0.32 µM. The Ki in data set [2] was above 12 µM.

For the compound `CCN(Nc1c(Nc2cccc(C(=O)N(C)C)c2O)c(=O)c1=O)c1ccccn1`, the Ki in data set [1] worked out at 0.13 µM; in data set [2] it was 5.2 µM. The Ratio Ki in the data set listed under Homo sapiens came to 40. Also, the remaining at 2 h, 1 µM in data set [3] is above 50%. In addition, the half-life at 1 µM in data set [4] was above 2 h.
